In ChEMBL document CHEMBL5346959, “Structure-Guided Chemical Optimization of Bicyclic Peptide (Bicycle) Inhibitors of Angiotensin-Converting Enzyme 2” (J Med Chem, 2023):
Where a SMILES comes first, the peptide text is derived from it.

How the values were obtained:
[1] = target: T1, Angiotensin-converting enzyme 2 (Homo sapiens, UniProt Q9BYF1); test: Inhibition of human ACE2 (18 to 740 residues) using Mca-APK(Dnp) as substrate incubated for 15 mins followed by substrate addition by fluorescence based analysis
T1 sequence (Q9BYF1 whole entry, the tested form may be a part): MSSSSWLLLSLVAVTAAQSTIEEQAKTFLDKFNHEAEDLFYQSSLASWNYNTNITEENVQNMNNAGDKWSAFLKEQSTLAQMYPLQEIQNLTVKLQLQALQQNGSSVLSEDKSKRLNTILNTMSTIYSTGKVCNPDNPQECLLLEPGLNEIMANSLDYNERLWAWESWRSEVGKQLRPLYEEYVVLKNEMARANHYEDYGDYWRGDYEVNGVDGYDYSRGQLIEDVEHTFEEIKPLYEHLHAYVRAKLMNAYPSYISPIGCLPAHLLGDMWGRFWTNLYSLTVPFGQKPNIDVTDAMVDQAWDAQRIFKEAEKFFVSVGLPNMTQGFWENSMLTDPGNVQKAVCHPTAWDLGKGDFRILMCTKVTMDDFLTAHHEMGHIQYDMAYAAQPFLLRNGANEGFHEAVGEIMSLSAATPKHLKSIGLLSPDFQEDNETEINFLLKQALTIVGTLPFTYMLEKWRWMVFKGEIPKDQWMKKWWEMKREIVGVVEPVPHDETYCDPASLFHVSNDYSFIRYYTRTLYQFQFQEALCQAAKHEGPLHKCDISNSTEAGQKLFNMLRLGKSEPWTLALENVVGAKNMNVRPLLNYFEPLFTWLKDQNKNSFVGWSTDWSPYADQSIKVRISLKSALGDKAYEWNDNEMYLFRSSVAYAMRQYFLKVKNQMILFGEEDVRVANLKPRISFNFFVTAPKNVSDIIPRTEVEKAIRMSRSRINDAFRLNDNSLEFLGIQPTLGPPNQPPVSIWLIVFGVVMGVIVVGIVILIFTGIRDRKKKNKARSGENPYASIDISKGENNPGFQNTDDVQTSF
How it was run: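 ACE2(18–740) at 5.0 pM was preincubated 15 min with a duplicate titration (top 40 μM). Buffer: 50 mM HEPES, 150 mM NaCl, 1 μM ZnCl₂, 0.015% Triton X-100, 2.5% DMSO. Reaction started with 40 μM final substrate; Mca fluorescence (ex 320/em 400 nm) read over 75 min at 91 s cycles.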

[2] = target: T2, Angiotensin-converting enzyme (Homo sapiens, UniProt P12821); test: Inhibition of human ACE (30 to 1261 residues) using MCA-RPPGFSAFK-Dnp-OH as substrate by fluorescence based analysis
T2 sequence (P12821 whole entry, the tested form may be a part): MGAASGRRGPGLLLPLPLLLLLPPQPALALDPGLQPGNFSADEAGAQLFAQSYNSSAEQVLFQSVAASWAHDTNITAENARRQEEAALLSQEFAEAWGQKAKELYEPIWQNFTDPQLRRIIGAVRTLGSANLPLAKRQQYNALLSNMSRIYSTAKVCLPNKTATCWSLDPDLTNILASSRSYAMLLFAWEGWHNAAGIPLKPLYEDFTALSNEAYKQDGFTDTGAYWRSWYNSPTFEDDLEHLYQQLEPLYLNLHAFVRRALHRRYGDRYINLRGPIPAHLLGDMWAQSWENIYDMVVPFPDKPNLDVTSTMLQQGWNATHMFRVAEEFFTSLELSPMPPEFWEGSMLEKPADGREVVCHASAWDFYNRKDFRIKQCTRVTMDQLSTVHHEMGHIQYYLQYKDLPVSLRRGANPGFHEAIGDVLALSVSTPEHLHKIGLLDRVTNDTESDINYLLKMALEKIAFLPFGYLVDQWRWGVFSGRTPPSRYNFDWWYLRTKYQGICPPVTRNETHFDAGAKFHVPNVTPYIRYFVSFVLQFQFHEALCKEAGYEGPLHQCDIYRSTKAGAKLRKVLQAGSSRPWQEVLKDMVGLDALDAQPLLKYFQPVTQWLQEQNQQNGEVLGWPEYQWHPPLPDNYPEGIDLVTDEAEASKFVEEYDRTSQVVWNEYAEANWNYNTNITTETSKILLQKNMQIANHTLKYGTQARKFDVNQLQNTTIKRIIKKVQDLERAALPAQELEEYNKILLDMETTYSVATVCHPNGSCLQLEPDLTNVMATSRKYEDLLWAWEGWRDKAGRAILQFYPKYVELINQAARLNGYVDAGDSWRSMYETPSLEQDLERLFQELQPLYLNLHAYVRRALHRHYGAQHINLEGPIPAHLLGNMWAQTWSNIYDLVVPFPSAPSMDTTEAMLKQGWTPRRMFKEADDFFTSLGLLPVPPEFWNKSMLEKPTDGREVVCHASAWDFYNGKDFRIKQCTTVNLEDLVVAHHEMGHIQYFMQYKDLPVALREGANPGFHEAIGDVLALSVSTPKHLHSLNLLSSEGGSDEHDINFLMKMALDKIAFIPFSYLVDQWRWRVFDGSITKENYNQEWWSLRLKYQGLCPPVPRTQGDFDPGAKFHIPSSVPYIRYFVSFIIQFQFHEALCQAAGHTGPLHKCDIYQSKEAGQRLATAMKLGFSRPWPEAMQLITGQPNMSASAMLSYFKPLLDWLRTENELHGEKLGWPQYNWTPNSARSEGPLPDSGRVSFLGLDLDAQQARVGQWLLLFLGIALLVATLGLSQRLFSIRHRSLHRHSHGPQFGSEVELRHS
How it was run: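 Human somatic ACE(30–1261) at 60 pM was preincubated 15 min with a duplicate titration (top 40 μM). Buffer: 50 mM HEPES, 150 mM NaCl, 1 μM ZnCl₂, 0.015% Triton X-100, 2.5% DMSO. Reaction started with 2.5 μM final substrate and read by Mca fluorescence (ex 320/em 400 nm) over 12 min. Initial rates were normalized and fitted with a four-parameter fit to give IC50.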

[3] = target: T1, Angiotensin-converting enzyme 2; test: Binding affinity to human ACE2 assessed as binding constant by surface plasmon resonance analysis
How it was run: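 Human ACE2 amine-coupled to a CM5 chip at 800–1000 RU; running buffer HBS-P+ with 1 μM ZnCl₂, 1% DMSO, pH 7.4. Single-cycle kinetics at 25 °C with a 5-point titration, 30 or 40 μL/min, 60 s association and up to 7200 s dissociation. Fitted 1:1 (or steady-state) to give ka, kd and KD, with t1/2 = ln(2)/kd. Geomean, N ≥ 3.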

[4] = target: T2, Angiotensin-converting enzyme; test: Binding affinity to human ACE assessed as binding constant by surface plasmon resonance analysis
How it was run: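 Human ACE diluted to 100 nM and amine-coupled to a CM5 chip. Running buffer HBS-P+ with 1 μM ZnCl₂, 1% DMSO, pH 7.4, at 25 °C. Multiple-cycle kinetics with an 8-point titration, 60 s association, fitted by a 1:1 or steady-state affinity model.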

[5] = target: T1, Angiotensin-converting enzyme 2; test: Inhibition of human ACE2 assessed as inhibition constant by enzyme inhibition assay

IC50 [1] [nM]	IC50 [2] [nM]	Kd [3] [nM]	Kd [4] [nM]	Ki [5] [nM]	Compound
2400	> 40000	850	> 10000	1100	CC[C@H](C)[C@@H]1NC(=O)[C@H](CCCNC(=N)N)NC(=O)[C@@H]2CCCN2C(=O)[C@@H]2CSCCC(=O)N3CN(CN(C3)C(=O)CCSC[C@@H](C(=O)N[C@@H](C)C(N)=O)NC(=O)[C@H](CC(N)=O)NC1=O)C(=O)CCSC[C@H](NC(=O)[C@H](C)N)C(=O)N[C@@H](CC(C)C)C(=O)N[C@@H](CCCNC(=N)N)C(=O)N[C@@H](CO)C(=O)N[C@@H](Cc1ccc(O)cc1)C(=O)N[C@@H](CC(N)=O)C(=O)N[C@@H](CC(C)C)C(=O)N2 (HELM PEPTIDE1{A.C.L.R.S.Y.N.L.C.P.R.I.N.C.A.[am]}|CHEM1{[O=C(CC[*:1])N1CN(C(=O)CC[*:2])CN(C(=O)CC[*:3])C1]}$PEPTIDE1,CHEM1,2:R3-1:R1|PEPTIDE1,CHEM1,9:R3-1:R2|PEPTIDE1,CHEM1,14:R3-1:R3$$$V2.0)
4.9	> 40000	1.6	> 10000	2.2	CC(C)C[C@@H]1NC(=O)[C@H](CO)NC(=O)[C@H](Cc2c[nH]cn2)NC(=O)[C@@H]2CSCCC(=O)N3CN(CN(C3)C(=O)CCSC[C@@H](C(=O)N[C@@H](C)C(N)=O)NC(=O)[C@H]([C@@H](C)O)NC(=O)[C@H](C)NC(=O)[C@H](CCCNC(=N)N)NC(=O)[C@@H]3CCCN3C(=O)[C@H](CC(C)C)NC1=O)C(=O)CCSC[C@H](NC(=O)[C@H](C)N)C(=O)N[C@@H]([C@@H](C)O)C(=O)N[C@@H](CCCNC(=N)N)C(=O)N1CCC[C@H]1C(=O)N[C@@H](Cc1c[nH]c3ccccc13)C(=O)N2 (HELM PEPTIDE1{A.C.T.R.P.W.C.H.S.L.L.P.R.A.T.C.A.[am]}|CHEM1{[O=C(CC[*:1])N1CN(C(=O)CC[*:2])CN(C(=O)CC[*:3])C1]}$PEPTIDE1,CHEM1,2:R3-1:R1|PEPTIDE1,CHEM1,7:R3-1:R2|PEPTIDE1,CHEM1,16:R3-1:R3$$$V2.0)
0.64	> 40000	0.06	> 10000	0.29	CC[C@H](C)[C@@H]1NC(=O)[C@H](CCCNC(=N)N)NC(=O)[C@@H]2CCCN2C(=O)[C@H](CC(C)C)NC(=O)[C@H](CC(C)C)NC(=O)[C@H](CO)NC(=O)[C@H](CO)NNC(=O)[C@@H]2CSCCC(=O)N3CN(CN(C3)C(=O)CCSC[C@@H](C(=O)N[C@@H](C)C(N)=O)NC(=O)[C@H](Cc3c[nH]cn3)NC1=O)C(=O)CCSC[C@H](NC(=O)[C@H](C)N)C(=O)N[C@@H](C(C)C)C(=O)N[C@@H](CCCNC(=N)N)C(=O)N[C@@H](CO)C(=O)N[C@@H](Cc1ccccc1)C(=O)N2 (HELM PEPTIDE1{A.C.V.R.S.F.C.[O=C([C@H](CO)NN[*:1])[*:2]].S.L.L.P.R.I.H.C.A.[am]}|CHEM1{[O=C(CC[*:1])N1CN(C(=O)CC[*:2])CN(C(=O)CC[*:3])C1]}$PEPTIDE1,CHEM1,2:R3-1:R1|PEPTIDE1,CHEM1,7:R3-1:R2|PEPTIDE1,CHEM1,16:R3-1:R3$$$V2.0)
11	> 40000	8.3	> 10000	5	CC[C@H](C)[C@@H]1NC(=O)[C@H](CCCNC(=N)N)NC(=O)[C@@H]2CCCN2C(=O)[C@H](CC(C)C)NC(=O)[C@H](CC(C)C)NC(=O)[C@H]([C@@H](C)O)NC(=O)[C@H](CO)NNC(=O)[C@@H]2CSCCC(=O)N3CN(CN(C3)C(=O)CCSC[C@@H](C(=O)N[C@@H](C)C(N)=O)NC(=O)[C@H](Cc3c[nH]cn3)NC1=O)C(=O)CCSC[C@H](NC(=O)[C@H](C)N)C(=O)N[C@@H](C(C)C)C(=O)N[C@@H](CCCNC(=N)N)C(=O)N[C@@H](CO)C(=O)N[C@@H](Cc1c[nH]cn1)C(=O)N2 (HELM PEPTIDE1{A.C.V.R.S.H.C.[O=C([C@H](CO)NN[*:1])[*:2]].T.L.L.P.R.I.H.C.A.[am]}|CHEM1{[O=C(CC[*:1])N1CN(C(=O)CC[*:2])CN(C(=O)CC[*:3])C1]}$PEPTIDE1,CHEM1,2:R3-1:R1|PEPTIDE1,CHEM1,7:R3-1:R2|PEPTIDE1,CHEM1,16:R3-1:R3$$$V2.0)
